Results reported in ChEMBL document CHEMBL3124889, “Synthesis, spectroscopic, and photophysical characterization and photosensitizing activity toward prokaryotic and eukaryotic cells of porphyrin-magainin and -buforin conjugates” (J Med Chem, 2014).
The source made the active and inactive calls. No cut-off for these calls is given here. Where a SMILES comes first, the peptide text is derived from it. [ ]: non-standard residue; d: D form. The star is where a group is joined. Benzoyl(4-TriPhPorphyrinyl) = O=C(c1ccc(-c2c3nc(c(-c4ccccc4)c4ccc([nH]4)c(-c4ccccc4)c4nc(c(-c5ccccc5)c5ccc2[nH]5)C=C4)C=C3)cc1)*; X1 = C[n+]1ccc(-c2c3nc(c(-c4cc[n+](C)cc4)c4ccc([nH]4)c(-c4cc[n+](C)cc4)c4nc(c(-c5ccc(C(=O)*)cc5)c5ccc2[nH]5)C=C4)C=C3)cc1; His(π-Me) = Cn1cncc1C[C@H](N)C(=O)O

Tests used:
[1] = Photoinactivation of human HFFF2 cells incubated for 60 mins followed by irradiated with 13.5 J cm'-2 of blue light; type: cell-based; conditions: HFFF2, light or radiation study, 1 h
[2] = Drug uptake in human HFFF2 cells assessed as increase in red fluorescence at 5 uM incubated for 60 to 3 hrs mins followed by irradiated with 13.5 J cm'-2 of blue light measured after drug washout by flow cytometry; type: ADME, cell-based; conditions: hfff2, 5 µM
[3] = Drug uptake in human HFFF2 cells in assessed as increase in red fluorescence at 5 uM incubated for 60 to 3 hrs mins by flow cytometry; type: ADME, cell-based; conditions: hfff2, 5 µM
[4] = Drug uptake in human HFFF2 cells assessed as increase in red fluorescence at 5 uM incubated for 60 to 3 hrs mins followed by irradiated with 13.5 J cm'-2 of blue light by flow cytometry; type: ADME, cell-based; conditions: hfff2, 5 µM
[5] = Drug uptake in human HFFF2 cells assessed as increase in red fluorescence at 5 uM incubated for 60 to 3 hrs mins followed by irradiated with 13.5 J cm'-2 of blue light by fluorescence microscopic analysis; type: ADME, cell-based; conditions: hfff2, 5 µM
Escherichia coli [6] = assay: Drug uptake in Escherichia coli ATCC 25922 assessed as increase in red fluorescence at 5 uM incubated for 60 mins by flow cytometry; type: ADME, organism-based; conditions: in vivo, 1 h
In short: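 Stationary-phase cells grown overnight in BHI at 37 °C, washed twice, resuspended in PBS pH 7.3 at ~2 × 10^7 cells/mL. Exposed to PS in the dark at room temperature for 60 min, then analysed directly or after three PBS washes (centrifugation at 10 000g for 5 min). Read-out is cell-associated porphyrin red fluorescence by flow cytometry; background taken from cells without PS.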

Staphylococcus aureus [7] = assay: Drug uptake in methicillin-resistant Staphylococcus aureus ATCC BAA-44 assessed as increase in red fluorescence at 1.5 uM incubated for 60 mins measured after drug washout by flow cytometry; type: ADME, organism-based; conditions: in vivo, 1 h
In short: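 Stationary-phase overnight BHI cultures (37 °C) were washed twice and resuspended in PBS (pH 7.3) at ~2 × 10^7 cells/mL. They were then analysed by flow cytometry for cell-associated red porphyrin fluorescence, either unwashed or after three PBS washes (10 000g, 5 min). Cells without PS set the background fluorescence.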

[8] = Photoinactivation of human HFFF2 cells at 5 uM incubated for 60 mins followed by irradiated with 13.5 J cm'-2 of blue light; type: cell-based; conditions: hfff2, 1 h
In short: (§1)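 HFFF2 fibroblasts were grown in DMEM with 10% FBS at 37 °C and 5% CO2, seeded at 7 × 10^3 cells/well and grown 48 h. Cells were incubated 60 min in the dark with PS in medium with 3% FBS, washed twice with PBS containing Ca2+/Mg2+, and irradiated in PBS with 13.5 J cm−2 of blue light. After 24 h in 10% FBS medium, viability was read by MTS (1.5 h, A492) as % of untreated control.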

[9] = Solubility of the compound in water; type: physicochemical; conditions: buffer
[10] = Drug uptake in human HFFF2 cells assessed as increase in red fluorescence at 5 uM incubated for 60 mins followed by irradiated with 13.5 J cm'-2 of blue light by flow cytometry; type: ADME, cell-based; conditions: hfff2, 1 h
[11] = Photoinactivation of human HFFF2 cells at 3 uM incubated for 60 mins followed by irradiated with 13.5 J cm'-2 of blue light; type: cell-based; conditions: hfff2, 1 h; in short: as §1
Escherichia coli [12] = assay: Photoinactivation of Escherichia coli ATCC 25922 assessed as log reduction of CFU at 15 uM incubated for 60 mins followed by irradiated with 13.5 J cm'-2 of blue light measured after drug washout; type: functional
In short: (§2)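 Stationary-phase overnight BHI cultures (37 °C) were washed and resuspended in PBS (pH 7.3) at ~2 × 10^7 cells/mL, then incubated with PS in the dark at rt for 60 min. Suspensions were left unwashed or washed three times with PBS. They were irradiated with blue light (390–460 nm, 15.2 mW cm−2) to 13.5 J cm−2. Serial 10-fold dilutions were plated in duplicate on BHI agar and cfu counted after overnight growth at 37 °C. Experiments were repeated at least three times.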

Staphylococcus aureus [13] = assay: Photoinactivation of methicillin-resistant Staphylococcus aureus ATCC BAA-44 at 0.5 to 1 uM incubated for 60 mins followed by irradiated with 13.5 J cm'-2 of blue light; type: functional, organism-based; in short: as §2
Escherichia coli [14] = assay: Photoinactivation of Escherichia coli ATCC 25922 assessed as log reduction of CFU at 5 uM incubated for 60 mins followed by irradiated with 13.5 J cm'-2 of blue light measured after drug washout; type: functional
In short: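 Overnight BHI cultures (37 °C, stationary phase) washed and resuspended in PBS pH 7.3 at ~2 × 10^7 cells/mL. Incubated with increasing PS concentrations for 60 min in the dark at room temperature. Serial 10-fold dilutions plated in duplicate on BHI agar for CFU; at least three independent experiments.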

| Structure (SMILES) | IC50 [1] [nM] | Drug uptake [2] | Drug uptake [3] | Drug uptake [4] | Drug uptake [5] | Drug uptake (Escherichia coli [6]) | Drug uptake (Staphylococcus aureus [7]) | Activity [8] | solubility [9] | Drug uptake [10] | Activity [11] | CFU/ml (Escherichia coli [12]) [log reduction] | Activity (Staphylococcus aureus [13]) | Activity (Escherichia coli [14]) |
| --- | --- | --- | --- | --- | --- | --- | --- | --- | --- | --- | --- | --- | --- | --- |
| CC[C@H](C)[C@H](NC(=O)[C@H](Cc1ccc(O)cc1)NC(=O)[C@@H](NC(=O)[C@@H]1CCCN1C(=O)[C@H](CCCNC(=N)N)NC(=O)[C@H](CC(N)=O)NC(=O)[C@H](CC(N)=O)NC(=O)CNC(=O)c1ccc(-c2c3nc(c(-c4ccccc4)c4ccc([nH]4)c(-c4ccccc4)c4nc(c(-c5ccccc5)c5ccc2[nH]5)C=C4)C=C3)cc1)C(C)C)C(=O)N1CCC[C@H]1C(=O)N[C@@H](CCC(N)=O)C(=O)N1CCC[C@H]1C(=O)N[C@@H](CCCNC(=N)N)C(=O)N1CCC[C@H]1C(=O)N1CCC[C@H]1C(=O)N[C@@H](Cc1cnc[nH]1)C(=O)N1CCC[C@H]1C(=O)N[C@@H](CCCNC(=N)N)C(=O)N[C@@H](CC(C)C)C(=O)O ({Benzoyl(4-TriPhPorphyrinyl)}-GNNRPVYIPQPRPPHPRL-OH) | 21 | Active | Active | Active | Active |  |  |  |  |  |  |  |  |  |
| CC[C@H](C)[C@H](NC(=O)[C@H](Cc1ccc(O)cc1)NC(=O)[C@@H](NC(=O)[C@@H]1CCCN1C(=O)[C@H](CCCNC(=N)N)NC(=O)[C@H](CC(N)=O)NC(=O)[C@H](CC(N)=O)NC(=O)CNC(=O)c1ccc(-c2c3nc(c(-c4cc[n+](C)cc4)c4ccc([nH]4)c(-c4cc[n+](C)cc4)c4nc(c(-c5cc[n+](C)cc5)c5ccc2[nH]5)C=C4)C=C3)cc1)C(C)C)C(=O)N1CCC[C@H]1C(=O)N[C@@H](CCC(N)=O)C(=O)N1CCC[C@H]1C(=O)N[C@@H](CCCNC(=N)N)C(=O)N1CCC[C@H]1C(=O)N1CCC[C@H]1C(=O)N[C@@H](Cc1cncn1C)C(=O)N1CCC[C@H]1C(=O)N[C@@H](CCCNC(=N)N)C(=O)N[C@@H](CC(C)C)C(=O)O (X1-GNNRPVYIPQPRPP[His(π-Me)]PRL-OH) | 9 | Active | Active | Active | Not Active |  |  |  |  |  |  |  |  |  |
| O=C(O)c1ccc(-c2c3nc(c(-c4ccccc4)c4ccc([nH]4)c(-c4ccccc4)c4nc(c(-c5ccccc5)c5ccc2[nH]5)C=C4)C=C3)cc1 | 1270 | Active | Active | Active | Not Active | Not Active | Not Active | Toxic | Insoluble | Active | Toxic |  |  |  |
| C[n+]1ccc(-c2c3nc(c(-c4cc[n+](C)cc4)c4ccc([nH]4)c(-c4ccc(C(=O)O)cc4)c4ccc([nH]4)c(-c4cc[n+](C)cc4)c4nc2C=C4)C=C3)cc1 | 230 | Active | Active | Active | Not Active | Not Active | Not Active | Toxic |  | Active | Toxic | 1 | Active | Active |
